Laboratory results: paper PMC8992012 (Bioorganic & medicinal chemistry, 2021)

Tested on: NF-κB
Assay: NF-κB activation using THP1-Blue NF-κB cells
Type: cell-based, human
Details: for NF-κB activity (in words, SAR text to Table 1): compound alone, 5 μM, 20h; for activation at 5 µM: Homo sapiens, 20 h, read-out: NF-κB SEAP Compound alone % Activation
In short: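 THP1-Blue NF-κB cells carry a stably integrated NF-κB-inducible SEAP. They were plated at 10^5 cells/well in RPMI with 10% FBS, penicillin, streptomycin and Normocin, then treated for 20 h with 5 μM test compound (0.5% DMSO final), alone or with LPS at 10 ng/mL. Supernatant SEAP was read colorimetrically at 630 nm. Signals were two-point normalized: baseline (vehicle or LPS) 100%, reference hit 200%.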

| SMILES | NF-κB activity (in words, SAR text to Table 1) | activation at 5 µM [%] |
| --- | --- | --- |
| Cc1ccc(C)c(-c2csc(NCc3ccc(S(=O)(=O)N4CCCCC4)cc3)n2)c1 [Compound 34a, 4-(2,5-dimethylphenyl)-N-(4-(piperidin-1-ylsulfonyl)benzyl)thiazol-2-amine] | inactive | – |
| Cc1ccc(C)c(-c2csc(N(C)C(=O)c3ccc(S(=O)(=O)N4CCCCC4)cc3)n2)c1 [Compound 34c, N-(4-(2,5-dimethylphenyl)thiazol-2-yl)-N-methyl-4-(piperidin-1-ylsulfonyl)benzamide] | inactive | – |
| C#CCN(C(=O)c1ccc(S(=O)(=O)N2CCCCC2)cc1)c1nc(-c2cc(C)ccc2C)cs1 [Compound 34d, N-(4-(2,5-dimethylphenyl)thiazol-2-yl)-4-(piperidin-1-ylsulfonyl)-N-(prop-2-yn-1-yl)benzamide] | inactive | – |
| Cc1ccc(C)c(-c2csc(NC(=O)c3ccc(S(=O)(=O)N4CCCCC4)cn3)n2)c1 [Compound 42a, N-(4-(2,5-dimethylphenyl)thiazol-2-yl)-5-(piperidin-1-ylsulfonyl)picolinamide] | loss of activity | – |
| Cc1ccc(C)c(-c2csc(NC(=O)c3ccc(S(=O)(=O)N4CCCCC4)nc3)n2)c1 [Compound 42b, N-(4-(2,5-dimethylphenyl)thiazol-2-yl)-6-(piperidin-1-ylsulfonyl)nicotinamide] | loss of activity | – |
| Cc1ccc(C)c(-c2csc(NC(=O)c3ccc(S(=O)(=O)N4CCCCC4)s3)n2)c1 [Compound 42c, N-(4-(2,5-dimethylphenyl)thiazol-2-yl)-5-(piperidin-1-ylsulfonyl)thiophene-2-carboxamide] | loss of activity | – |
| Cc1ccc(C)c(-c2csc(NC(=O)c3ccc(S(=O)(=O)N4CCCCC4)c(Cl)c3)n2)c1 [Compound 42d, 3-chloro-N-(4-(2,5-dimethylphenyl)thiazol-2-yl)-4-(piperidin-1-ylsulfonyl)benzamide] | retained NF-κB activity | – |
| Cc1ccc(C)c(-c2csc(NC(=O)c3ccc(S(=O)(=O)N4CCCCC4)c(Br)c3)n2)c1 [Compound 42e, 3-bromo-N-(4-(2,5-dimethylphenyl)thiazol-2-yl)-4-(piperidin-1-ylsulfonyl)benzamide] | retained NF-κB activity | – |
| Cc1ccc(C)c(-c2csc(NC(=O)c3ccc(S(=O)(=O)N4CCCCC4)c([N+](=O)[O-])c3)n2)c1 [Compound 42f, N-(4-(2,5-dimethylphenyl)thiazol-2-yl)-3-nitro-4-(piperidin-1-ylsulfonyl)benzamide] | decline in activity | – |
| COc1cc(C(=O)Nc2nc(-c3cc(C)ccc3C)cs2)ccc1S(=O)(=O)N1CCCCC1 [Compound 42g, N-(4-(2,5-dimethylphenyl)thiazol-2-yl)-3-methoxy-4-(piperidin-1-ylsulfonyl)benzamide] | decline in activity | – |
| Cc1ccc(C)c(-c2csc(NC(=O)c3ccc(S(=O)(=O)N4CCCCC4)cc3Cl)n2)c1 [Compound 42h, 2-chloro-N-(4-(2,5-dimethylphenyl)thiazol-2-yl)-4-(piperidin-1-ylsulfonyl)benzamide] | significantly dropped | – |
| Cc1ccc(C)c(-c2csc(NC(=O)c3ccc(S(=O)(=O)N4CCCCC4)cc3Br)n2)c1 [Compound 42i, 2-bromo-N-(4-(2,5-dimethylphenyl)thiazol-2-yl)-4-(piperidin-1-ylsulfonyl)benzamide] | significantly dropped | – |
| COc1cc(S(=O)(=O)N2CCCCC2)ccc1C(=O)Nc1nc(-c2cc(C)ccc2C)cs1 [Compound 42j, N-(4-(2,5-dimethylphenyl)thiazol-2-yl)-2-methoxy-4-(piperidin-1-ylsulfonyl)benzamide] | significantly dropped | – |
| Cc1ccc(C)c(-c2csc(NC(=O)c3ccc(S(=O)(=O)N4CCCCC4)c(N)c3)n2)c1 [Compound 42k, 3-amino-N-(4-(2,5-dimethylphenyl)thiazol-2-yl)-4-(piperidin-1-ylsulfonyl)benzamide] | decline in activity | – |
| Cc1ccc(C)c(-c2csc(NC(=O)c3ccc(SC4CCCCC4)cc3)n2)c1 [Compound 45a, 4-(cyclohexylthio)-N-(4-(2,5-dimethylphenyl)thiazol-2-yl)benzamide] | none of these modifications at site E was tolerated | – |
| Cc1ccc(C)c(-c2csc(NC(=O)c3ccc(S(=O)(=O)C4CCCCC4)cc3)n2)c1 [Compound 45b, 4-(cyclohexylsulfonyl)-N-(4-(2,5-dimethylphenyl)thiazol-2-yl)benzamide] | none of these modifications at site E was tolerated | – |

| SMILES | NF-κB activity (in words, SAR text to Table 1) | activation at 5 µM [%] |
| --- | --- | --- |
| Cc1ccc(C)c(-c2csc(NC(=O)c3ccc(C(=O)N4CCCCC4)cc3)n2)c1 [Compound 45c, N-(4-(2,5-dimethylphenyl)thiazol-2-yl)-4-(piperidine-1-carbonyl)benzamide] | none of these modifications at site E was tolerated | – |
| Cc1ccc(C)c(-c2csc(NC(=O)c3cccc(C(=O)N4CCCCC4)c3)n2)c1 [Compound 45d, N-(4-(2,5-dimethylphenyl)thiazol-2-yl)-3-(piperidine-1-carbonyl)benzamide] | none of these modifications at site E was tolerated | 100 |
| Cc1ccc(C)c(-c2csc(NS(=O)(=O)c3ccc(C(=O)N4CCCCC4)cc3)n2)c1 [Compound 51, N-(4-(2,5-dimethylphenyl)thiazol-2-yl)-4-(piperidine-1-carbonyl)benzenesulfonamide] | inactive | – |
| CCCN(CC)S(=O)(=O)c1ccc(C(=O)Nc2nc(-c3cc(C)ccc3C)cs2)cc1 [Compound 54a, N-(4-(2,5-dimethylphenyl)thiazol-2-yl)-4-(N-ethyl-N-propylsulfamoyl)benzamide] | active | – |
| CCCN(CCC)S(=O)(=O)c1ccc(C(=O)Nc2nc(-c3cc(C)ccc3C)cs2)cc1 [Compound 54b, N-(4-(2,5-dimethylphenyl)thiazol-2-yl)-4-(N,N-dipropylsulfamoyl)benzamide] | active | – |
| CCCCN(CCCC)S(=O)(=O)c1ccc(C(=O)Nc2nc(-c3cc(C)ccc3C)cs2)cc1 [Compound 54c, 4-(N,N-dibutylsulfamoyl)-N-(4-(2,5-dimethylphenyl)thiazol-2-yl)benzamide] | lost activity | – |
| CCN(c1ccccc1)S(=O)(=O)c1ccc(C(=O)Nc2nc(-c3cc(C)ccc3C)cs2)cc1 [Compound 54d, N-(4-(2,5-dimethylphenyl)thiazol-2-yl)-4-(N-ethyl-N-phenylsulfamoyl)benzamide] | inactive | – |
| Cc1ccc(C)c(-c2csc(NC(=O)c3ccc(S(=O)(=O)NC4CCCCC4)cc3)n2)c1 [Compound 54e, 4-(N-cyclohexylsulfamoyl)-N-(4-(2,5-dimethylphenyl)thiazol-2-yl)benzamide] | inactive | 100 |
| Cc1ccc(C)c(-c2csc(NC(=O)c3ccc(S(=O)(=O)N4CCN(C(=O)OC(C)(C)C)CC4)cc3)n2)c1 [Compound 54f, tert-butyl 4-((4-((4-(2,5-dimethylphenyl)thiazol-2-yl)carbamoyl)phenyl)sulfonyl)piperazine-1-carboxylate] | inactive | – |
| CCOC1CCN(S(=O)(=O)c2ccc(C(=O)Nc3nc(-c4cc(C)ccc4C)cs3)cc2)CC1 [Compound 54g, N-(4-(2,5-dimethylphenyl)thiazol-2-yl)-4-((4-ethoxypiperidin-1-yl)sulfonyl)benzamide] | very potent | – |
| Cc1ccc(C)c(-c2csc(NC(=O)c3ccc(S(=O)(=O)N4CCNCC4)cc3)n2)c1 [Compound 54i, N-(4-(2,5-dimethylphenyl)thiazol-2-yl)-4-(piperazin-1-ylsulfonyl)benzamide] | inactive | – |
| CC(=O)N1CCN(S(=O)(=O)c2ccc(C(=O)Nc3nc(-c4cc(C)ccc4C)cs3)cc2)CC1 [Compound 54j, 4-((4-acetylpiperazin-1-yl)sulfonyl)-N-(4-(2,5-dimethylphenyl)thiazol-2-yl)benzamide] | inactive | – |
| CCCN1CCN(S(=O)(=O)c2ccc(C(=O)Nc3nc(-c4cc(C)ccc4C)cs3)cc2)CC1 [Compound 54k, N-(4-(2,5-dimethylphenyl)thiazol-2-yl)-4-((4-propylpiperazin-1-yl)sulfonyl)benzamide] | inactive | 100 |
| CCCC1CCN(S(=O)(=O)c2ccc(C(=O)Nc3nc(-c4cc(C)ccc4Br)cs3)cc2)CC1 [Compound 55, N-(4-(2-bromo-5-methylphenyl)thiazol-2-yl)-4-((4-propylpiperidin-1-yl)sulfonyl)benzamide] | retained NF-κB activity | – |
| CCCC#Cc1sc(NC(=O)c2ccc(S(=O)(=O)N3CCC(CCC)CC3)cc2)nc1-c1cc(C)ccc1C [Compound 57, N-(4-(2,5-dimethylphenyl)-5-(pent-1-yn-1-yl)thiazol-2-yl)-4-((4-propylpiperidin-1-yl)sulfonyl)benzamide] | significant loss of activity | – |
